Tests used:
[1] = tested on: Rattus norvegicus; assay: Antiinflammatory activity in po dosed rat assessed as inhibition of carrageenan-induced paw edema; assay type: functional; details: for ED50: Rattus norvegicus, po, read-out: ID50 (the source's name)
Method in brief: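 Carrageenan paw edema (Winter method) in male rats, seven animals per dose. Drug given orally as a suspension in 0.5% CMC at three or more dose levels within 0.1–18 mg/kg.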

[2] = tested on: Rattus norvegicus; assay: Antiinflammatory activity in Wistar albino rat assessed as inhibition of adjuvant-induced arthritis at 0.25 mg/kg, po administered for 14 days followed by adjuvant challenge relative to control; assay type: functional; details: 336 h
Method in brief: (§1)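 Adjuvant arthritis in female rats, ten animals per dose. Oral treatment given either prophylactically or therapeutically at the stated doses. Percent inhibition reported as mean ± SE.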

[3] = tested on: Rattus norvegicus; assay: Analgesic activity in carrageenan-treated po dosed rat assessed as concentration required to double pain index of control; assay type: functional
Method in brief: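 Randall–Selitto paw-pressure test in male rats after carrageenan injection, seven animals per dose level. Pain index = pain threshold after carrageenan / threshold before carrageenan. AID2.0 is the dose doubling the control group's pain index. It and its 95% fiducial limits come from a least-squares regression line, with limits by Fieller's equation.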

[4] = tested on: Mus musculus; assay: Analgesic activity in po dosed mouse assessed as inhibition of acetic acid-induced writhing; assay type: functional
Method in brief: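 Acetic acid writhing test (Koster method) in male mice, ten animals per dose level.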

[5] = Acute toxicity in po dosed rat after 7 days; details: in vivo
[6] = tested on: Rattus norvegicus; assay: Antiinflammatory activity in Wistar albino rat assessed as inhibition of adjuvant-induced arthritis at 0.25 mg/kg, po administered for 14 days prior to adjuvant challenge relative to control; assay type: functional; method in brief: as §1
[7] = Toxicity in po dosed rat assessed as induction of gastric lesion; assay type: organism-based, Stomach; details: in vivo, read-out: UD50 (the source's name)
Method in brief: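 Gastric lesions scored by the Jahn and Adrian method in male rats, ten animals per dose level, after oral dosing. UD50 and 95% fiducial limits by the Litchfield–Wilcoxon method.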

[8] = tested on: Rattus norvegicus; assay: Antiinflammatory activity in rat with acute phase of inflammation assessed as inhibition of adjuvant-carrageenan-induced paw edema at 2 mg/kg, po relative to control; assay type: functional
Method in brief: (§2)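 Adjuvant-carrageenan-induced inflammation in female rats, ten animals per dose. Oral dosing at 1 or 2 mg/kg. Edema inhibition scored separately for the acute and prolonged phases, given as % inhibition (mean ± SE).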

[9] = tested on: Rattus norvegicus; assay: Antiinflammatory activity in rat with prolonged phase of inflammation assessed as inhibition of adjuvant-carrageenan-induced paw edema at 2 mg/kg, po relative to control; assay type: functional; method in brief: as §2
[10] = tested on: Rattus norvegicus; assay: Antiinflammatory activity in rat with acute phase of inflammation assessed as inhibition of adjuvant-carrageenan-induced paw edema at 1 mg/kg, po relative to control; assay type: functional; method in brief: as §2
[11] = tested on: Rattus norvegicus; assay: Antiinflammatory activity in rat with prolonged phase of inflammation assessed as inhibition of adjuvant-carrageenan-induced paw edema at 1 mg/kg, po relative to control; assay type: functional; method in brief: as §2
[12] = tested on: Rattus norvegicus; assay: Potency index, ratio of phenylbutazone ID50 to compound ID50 for antiinflammatory activity in po dosed rat assessed as inhibition of carrageenan-induced paw edema; assay type: functional
Method in brief: (§3)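 The ratio uses oral carrageenan paw-edema ID50 values from male rats, seven animals per dose, with drugs suspended in 0.5% CMC. Each ID50 comes from a least-squares dose–response regression. The index is reference ID50 divided by test ID50 on a weight basis.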

[13] = tested on: Rattus norvegicus; assay: Potency index, ratio of ketoprofen ID50 to compound ID50 for antiinflammatory activity in po dosed rat assessed as inhibition of carrageenan-induced paw edema; assay type: functional; method in brief: as §3
[14] = tested on: Rattus norvegicus; assay: Potency index, ratio of indomethacin ID50 to compound ID50 for antiinflammatory activity in po dosed rat assessed as inhibition of carrageenan-induced paw edema; assay type: functional; method in brief: as §3
[15] = tested on: Rattus norvegicus; assay: Antiinflammatory activity in Wistar albino rat assessed as inhibition of adjuvant-induced arthritis at 0.5 mg/kg, po administered for 14 days followed by adjuvant challenge relative to control; assay type: functional; details: 336 h; method in brief: as §1
[16] = tested on: Rattus norvegicus; assay: Antiinflammatory activity in Wistar albino rat assessed as inhibition of adjuvant-induced arthritis at 0.5 mg/kg, po administered for 14 days prior to adjuvant challenge relative to control; assay type: functional; method in brief: as §1
[17] = tested on: Rattus norvegicus; assay: Antiinflammatory activity in Wistar albino rat assessed as inhibition of adjuvant-induced arthritis at 10 mg/kg, po administered for 14 days prior to adjuvant challenge relative to control; assay type: functional; method in brief: as §1
[18] = tested on: Rattus norvegicus; assay: Antiinflammatory activity in Wistar albino rat assessed as inhibition of adjuvant-induced arthritis at 10 mg/kg, po administered for 14 days followed by adjuvant challenge relative to control; assay type: functional; details: 336 h; method in brief: as §1
[19] = tested on: Rattus norvegicus; assay: Antiinflammatory activity in Wistar albino rat assessed as inhibition of adjuvant-induced arthritis at 1 mg/kg, po administered for 14 days followed by adjuvant challenge relative to control; assay type: functional; details: 336 h; method in brief: as §1
[20] = tested on: Rattus norvegicus; assay: Antiinflammatory activity in Wistar albino rat assessed as inhibition of adjuvant-induced arthritis at 2 mg/kg, po administered for 14 days prior to adjuvant challenge relative to control; assay type: functional; method in brief: as §1
[21] = tested on: Rattus norvegicus; assay: Antiinflammatory activity in Wistar albino rat assessed as inhibition of adjuvant-induced arthritis at 30 mg/kg, po administered for 14 days followed by adjuvant challenge relative to control; assay type: functional; details: 336 h; method in brief: as §1
[22] = tested on: Rattus norvegicus; assay: Antiinflammatory activity in Wistar albino rat assessed as inhibition of adjuvant-induced arthritis at 30 mg/kg, po administered for 14 days prior to adjuvant challenge relative to control; assay type: functional; method in brief: as §1

## O=C(O)Cc1cccc2c1C(=O)c1ccccc1CO2
[1]
  ED50: > 18 mg/kg

## COC(=O)Cc1ccc2c(c1)C(=O)c1ccccc1CO2
[1]
  ED50: 15.2 mg/kg

## CCOC(=O)Cc1ccc2c(c1)C(=O)c1ccccc1CO2
[1]
  ED50: 17.8 mg/kg

## O=C(O)Cc1cc2c(c([N+](=O)[O-])c1)OCc1ccccc1C2=O
[1]
  ED50: > 18 mg/kg

## O=C(O)Cc1ccc2c(c1)C(=O)c1ccc(Cl)cc1CO2
[1]
  ID30: 3 mg/kg
  ED50: 41.6 mg/kg

## COc1ccc2c(c1)COc1ccc(CC(=O)O)cc1C2=O
[1]
  ED50: > 18 mg/kg

## O=C(O)Cc1ccc2c(c1)C(=O)c1cc(Cl)ccc1CO2
[1]
  ID30: > 18 mg/kg
  ED50: > 18 mg/kg

## CC(C(=O)[O-])c1ccc2c(c1)C(=O)c1ccccc1CO2.CC(C(=O)[O-])c1ccc2c(c1)C(=O)c1ccccc1CO2.[Ca+2] (configuration not stated)
[1]
  ED50: 3.5 mg/kg

## CC(C(=O)O)c1ccc2c(c1)C(=O)c1ccc(Cl)cc1CO2 (configuration not stated)
[1]
  ED50: 7.6 mg/kg

## CCOC(=O)Cc1ccc2c(c1)OCc1ccccc1C2=O
[1]
  ED50: 8.6 mg/kg

## O=C(O)Cc1ccc2c(c1)OCc1cc(Cl)ccc1C2=O
[1]
  ED50: 7.6 mg/kg

## O=C(O)Cc1ccc2c(c1)OCc1cc(F)ccc1C2=O
[1]
  ED50: > 9 mg/kg

## O=C(O)Cc1ccc2c(c1)OCc1cc(I)ccc1C2=O
[1]
  ED50: 6.7 mg/kg

## COc1ccc2c(c1)COc1cc(CC(=O)O)ccc1C2=O
[1]
  ED50: > 9 mg/kg

## Cc1ccc2c(c1)COc1cc(CC(=O)O)ccc1C2=O
[1]
  ED50: 6.6 mg/kg

## O=C(O)Cc1ccc2c(c1)OCc1cc(C(F)(F)F)ccc1C2=O
[1]
  ED50: > 9 mg/kg

## CC(C(=O)O)c1ccc2c(c1)OCc1cc(Cl)ccc1C2=O (configuration not stated)
[1]
  ED50: 1.4 mg/kg
[2]
  inhibition in vivo at 0.25 mg/kg: 26%
[3]
  AID2.0 (dose doubling pain index): 0.28 mg/kg
[4]
  ED50: 36 mg/kg
[5]
  LD50 at 168 h: 12.1 mg/kg
[6]
  inhibition in vivo at 0.25 mg/kg: 50%
[7]
  TD50: 32.3 mg/kg

## CC(C(=O)O)c1ccc2c(c1)OCc1cc(F)ccc1C2=O (configuration not stated)
[1]
  ED50: 4 mg/kg

## CC(C(=O)O)c1ccc2c(c1)OCc1cc(I)ccc1C2=O (configuration not stated)
[1]
  ED50: 4.8 mg/kg

## CC(C(=O)O)c1ccc2c(c1)OCc1cc(C(F)(F)F)ccc1C2=O (configuration not stated)
[1]
  ED50: > 9 mg/kg

## CC(C(=O)O)c1ccc2c(c1)OCc1ccc(Cl)cc1C2=O (configuration not stated)
[1]
  ED50: 11.9 mg/kg

## CC(C(=O)O)c1ccc2c(c1)C(=O)c1ccccc1CO2 (racemic)
[8]
  inhibition in vivo at 2 mg/kg: 57%
[1]
  ID50: 2.6 mg/kg
[9]
  inhibition in vivo at 2 mg/kg: 82%
[2]
  inhibition in vivo at 0.25 mg/kg: 12%
[3]
  AID2.0 (dose doubling pain index): 0.4 mg/kg
[4]
  ED50: 14 mg/kg
[6]
  inhibition in vivo at 0.25 mg/kg: 36%
[7]
  TD50: 14.1 mg/kg

## CC(C(=O)O)c1ccc2c(c1)OCc1ccccc1C2=O (racemic)
[1]
  ID50: 0.76 mg/kg
[10]
  inhibition in vivo at 1 mg/kg: 59%
[2]
  inhibition in vivo at 0.25 mg/kg: 30%
[3]
  AID2.0 (dose doubling pain index): 0.18 mg/kg
[4]
  ED50: 11 mg/kg
[5]
  LD50 at 168 h: 34.2 mg/kg
[6]
  inhibition in vivo at 0.25 mg/kg: 55%
[7]
  TD50: 11.4 mg/kg
[11]
  inhibition in vivo at 1 mg/kg: 110%

## CC(C(=O)O)c1ccc2c(c1)C(=O)c1ccccc1CO2 (stereo in doubt; 10)
[1]
  ID50: 1.3 mg/kg

## CC(C(=O)O)c1ccc2c(c1)C(=O)c1ccccc1CO2 (stereo in doubt; 11)
[1]
  ID50: 7.5 mg/kg

## CC(C(=O)O)c1ccc2c(c1)OCc1ccccc1C2=O (stereo in doubt; 23)
[12]
  Ratio: 165.4
[13]
  Ratio: 32.3
[1]
  ED50: 0.43 mg/kg
[14]
  Ratio: 15.4

## CC(C(=O)O)c1ccc2c(c1)OCc1ccccc1C2=O (stereo in doubt; 24)
[1]
  ID50: 0.67 mg/kg

## COc1ccc2c(c1)c(CC(=O)O)c(C)n2C(=O)c1ccc(Cl)cc1 [INDOMETHACIN]
[8]
  inhibition in vivo at 2 mg/kg: 48%
[1]
  ED50: 8.4 mg/kg
[15]
  inhibition in vivo at 0.5 mg/kg: 26%
[9]
  inhibition in vivo at 2 mg/kg: 85%
[3]
  AID2.0 (dose doubling pain index): 1.53 mg/kg
[4]
  ED50: 10 mg/kg
[5]
  LD50 at 168 h: 18.9 mg/kg
[16]
  inhibition in vivo at 0.5 mg/kg: 48%
[7]
  TD50: 6.6 mg/kg

## O=C(O)Cc1ccc2c(c1)C(=O)c1ccccc1CO2 [ISOXEPAC]
[8]
  inhibition in vivo at 2 mg/kg: 28%
[1]
  ED50: 14.3 mg/kg
[9]
  inhibition in vivo at 2 mg/kg: 55%
[17]
  inhibition in vivo at 10 mg/kg: 77%
[3]
  AID2.0 (dose doubling pain index): 3.18 mg/kg
[4]
  ED50: 95 mg/kg
[5]
  LD50 at 168 h: 199 mg/kg
[18]
  inhibition in vivo at 10 mg/kg: 56%
[7]
  TD50: 63 mg/kg

## CC(C(=O)O)c1cccc(C(=O)c2ccccc2)c1 (configuration not stated) [KETOPROFEN]
[1]
  ED50: 12.5 mg/kg
[19]
  inhibition in vivo at 1 mg/kg: 42%
[3]
  AID2.0 (dose doubling pain index): 1.61 mg/kg
[4]
  ED50: 71 mg/kg
[20]
  inhibition in vivo at 2 mg/kg: 84%
[7]
  TD50: 6.8 mg/kg

## O=C(O)Cc1ccc2c(c1)OCc1ccccc1C2=O [OXEPINAC]
[8]
  inhibition in vivo at 2 mg/kg: 45%
[1]
  ED50: 3.7 mg/kg
[15]
  inhibition in vivo at 0.5 mg/kg: 31%
[9]
  inhibition in vivo at 2 mg/kg: 89%
[3]
  AID2.0 (dose doubling pain index): 0.44 mg/kg
[4]
  ED50: 58 mg/kg
[5]
  LD50 at 168 h: 110 mg/kg
[16]
  inhibition in vivo at 0.5 mg/kg: 55%
[7]
  TD50: 79.9 mg/kg

## CCCCC1C(=O)N(c2ccccc2)N(c2ccccc2)C1=O [PHENYLBUTAZONE]
[1]
  ED50: 77.7 mg/kg
[21]
  inhibition in vivo at 30 mg/kg: 58%
[3]
  AID2.0 (dose doubling pain index): 17.22 mg/kg
[4]
  ED50: > 400 mg/kg
[22]
  inhibition in vivo at 30 mg/kg: 71%
[7]
  TD50: 96 mg/kg

From ChEMBL document CHEMBL3272217, “6,11-Dihydro-11-oxodibenz [b,e] oxepinacetic acids with potent antiinflammatory activity” (J Med Chem, 1976)
